Results from ChEMBL document CHEMBL1795273, “Curcumin analogues as possible anti-proliferative & anti-inflammatory agents” (Eur J Med Chem, 2011).
The source made the active and inactive calls. The calls are words filed in the database; no cut-off is given here.

Experiments:
MCF7 [1] = assay: Cytotoxicity against human MCF7 cells after 48 hrs by sulforhodamine B assay; assay type: cell-based; conditions: mcf7, 48 h
How it was run: (§1)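 Cells grown in RPMI 1640 with 5% heat-inactivated FCS, 2 mM L-glutamine and antibiotics, 37 °C, 5% CO2; viability >95% by trypan blue. Seeded 5.000-7.500 cells/well and preincubated 24 h. Compounds in DMSO added at 10-fold dilutions (100 to 0.01 µM) for 48 h. Fixed with cold TCA, SRB-stained, absorbance read at 530 nm. GI50, TGI and LC50 derived from three independent experiments, each in triplicate.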

[2] = target: Aldo-keto reductase family 1 member B1 (Rattus norvegicus) (UniProt P07943); assay: Inhibition of ALR2 in Fischer-344 rat lens at 100 uM; assay type: tissue-based; conditions: Lens of camera-type eye
How it was run: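 Enzyme partially purified from lenses of Fischer-344 rats of both sexes. Lenses homogenized in cold water, spun at 10000 g, 0-4 °C, 15 min; supernatant precipitated at 40% ammonium sulphate saturation and spun again. Compound in 10% aqueous DMSO, tested at 100 µM. D,L-glyceraldehyde substrate; NADPH consumption read at 340 nm. At least triplicate.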

MCF7 [3] = assay: Antiproliferative activity against human MCF7 cells after 48 hrs by sulforhodamine B assay; assay type: functional; conditions: MCF7, 48 h
How it was run: (§2)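 Cells grown in RPMI 1640 with 5% heat-inactivated FCS, 2 mM L-glutamine and antibiotics at 37 °C, 5% CO2; viability >95% by trypan blue. Seeded at 5.000-7.500 cells/well and preincubated 24 h. Compound in DMSO added at 10-fold dilutions (100 to 0.01 µM) for 48 h. TCA fixation, SRB staining, absorbance at 530 nm. GI50, TGI and LC50 derived. Three independent experiments, each in triplicate.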

SF-268 [4] = assay: Cytotoxicity against human SF268 cells after 48 hrs by sulforhodamine B assay; assay type: cell-based; conditions: sf-268, 48 h; how it was run: as §1
[5] = Lipophilicity, RM of the compound assessed by RPTLC; assay type: physicochemical
How it was run: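 Determined by reverse-phase TLC with plates developed in mobile-phase-saturated closed tanks at 24 °C and spots detected under UV. RM = log[(1/Rf) − 1], from 10 individual Rf measurements.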

[6] = Inhibition of soybean 5LOX assessed as conversion of sodium linoleate to 13-[…] acid; parameters: species or system Glycine max
How it was run: (§3)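 Soybean lipoxygenase (1/9 × 10^-4 w/v in saline) incubated at room temperature with compound in DMSO and 0.1 mM sodium linoleate. Formation of 13-hydroperoxylinoleic acid followed at 234 nm. NDGA reference inhibitor. At least triplicate.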

SF-268 [7] = assay: Antiproliferative activity against human SF268 cells after 48 hrs by sulforhodamine B assay; assay type: functional; conditions: SF-268, 48 h; how it was run: as §2
Rattus norvegicus [8] = assay: Toxicity in Fischer-344 rat assessed as ulcerogenicity at 0.2 mmol/kg, ip; assay type: organism-based; conditions: in vivo
NCI-H460 [9] = assay: Antiproliferative activity against human NCI-H460 cells after 48 hrs by sulforhodamine B assay; assay type: functional; conditions: NCI-H460, 48 h; how it was run: as §2
[10] = Therapeutic index, ratio of LC50 for human MCF7 cells to GI50 for human MCF7 cells; assay type: cell-based; conditions: read-out: TI
How it was run: (§4)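 Index is LC50/GI50 from the 48 h SRB growth assay (100–0.01 µM, 10-fold dilutions). Where LC50 exceeded 100 µM, the highest concentration tested, it was taken as 100 µM.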

NCI-H460 [11] = assay: Cytotoxicity against human NCI-H460 cells after 48 hrs by sulforhodamine B assay; assay type: cell-based; conditions: nci-h460, 48 h; how it was run: as §1
Rattus norvegicus [12] = assay: Antiinflammatory activity in carrageenan-induced Fischer-344 rat paw oedema at 0.01 mmol/kg, ip after 3.5 hrs; assay type: functional; conditions: for inhibition in vivo at 10 µmol/kg: Fischer-344, ip
How it was run: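 Fischer-344 rats (150–200g), both sexes, pregnant females excluded, 6–15 per group. Oedema induced in right hind paw by intradermal 0.1 mL 2% carrageenin in water. Compound given ip with the carrageenin, dissolved in water (HCl salt) or suspended with Tween 80 (bases). Euthanized at 3.5 h. Injected minus uninjected paw weight compared with water-treated controls as % inhibition. Mean of two experiments.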

[13] = Therapeutic index, ratio of LC50 for human SF268 cells to GI50 for human SF268 cells; assay type: cell-based, SF-268; conditions: read-out: TI; how it was run: as §4
[14] = Therapeutic index, ratio of LC50 for human NCI-H460 cells to GI50 for human NCI-H460 cells; assay type: cell-based; conditions: read-out: TI; how it was run: as §4
Glycine max = assay: Inhibition of soybean 5LOX assessed as conversion of sodium linoleate to 13-[…] acid at 100 uM; how it was run: as §3

Structure (SMILES) | LC50 (MCF7 [1]) [µM] | inhibition [2] | GI50 (MCF7 [3]) [µM] | TGI (MCF7 [3]) [µM] | LC50 (SF-268 [4]) [µM] | Rm [5] | IC50 [6] [µM] | GI50 (SF-268 [7]) [µM] | TGI (SF-268 [7]) [µM] | Activity (Rattus norvegicus [8]) | GI50 (NCI-H460 [9]) [µM] | TGI (NCI-H460 [9]) [µM] | selectivity ratio [10] | LC50 (NCI-H460 [11]) [µM] | inhibition in vivo at 10 µmol/kg (Rattus norvegicus [12]) [%] | inhibition (Rattus norvegicus [12]) | selectivity ratio [13] | selectivity ratio [14] | inhibition (Glycine max)
O=C1/C(=C/c2ccc3[nH]ccc3c2)CNC/C1=C\c1ccc2[nH]ccc2c1 | > 100 | inactive | 69.5 | > 100 | > 100 | 0.166 | 410 | > 100 | > 100 | Non-toxic | > 100 | > 100 | 1.4 | > 100 | 36 |  |  |  | 
O=C1/C(=C/c2cccs2)CNC/C1=C\c1cccs1 | > 100 | 45.5% | > 100 | > 100 | > 100 | 0.176 | 330 | 98.8 | > 100 | Non-toxic | > 100 | > 100 |  | > 100 |  | inactive | 1 |  | 
O=C1/C(=C/c2ccccc2)CNC/C1=C\c1ccccc1 | 9 | 49% | 0.8 | 4.1 | 9.1 | 0.135 |  | 0.9 | 4.7 | Non-toxic | 2 | 6.1 | 11.6 | 10.3 | 43 |  | 10 | 5.2 | 8%
Cc1ccc(/C=C2\CNC/C(=C\c3ccc(C)s3)C2=O)s1 | > 100 | inactive | 80.7 | > 100 | > 100 | 0.031 |  | 65.2 | > 100 | Non-toxic | 99.3 | > 100 | 1.2 | > 100 | 62 |  | 1.5 | 1 | inactive
O=C1/C(=C/c2ccc(OCc3ccc(Br)cc3)cc2)CNC/C1=C\c1ccc(OCc2ccc(Br)cc2)cc1 | > 100 | inactive | 49.9 | 96.8 | > 100 | 0.076 |  | > 100 | > 100 | Non-toxic | > 100 | > 100 | 2 | > 100 | 49 |  |  |  | 18%
COc1cc(/C=C/C(=O)CC(=O)/C=C/c2ccc(O)c(OC)c2)ccc1O [CURCUMIN] | 67.2 | 12% | 4.7 | 8.3 | 61 |  |  | 5.1 | 9.2 |  | 16.7 | 50.1 | 14.2 | 83.4 |  |  | 11.9 | 5 | 38%
Cc1ccsc1/C=C1\CNC/C(=C\c2sccc2C)C1=O | > 100 | 56% | 63 | > 100 | > 100 | -0.03 |  | 53.8 | > 100 | Non-toxic | 73.2 | > 100 | 1.6 | > 100 | 27 |  | 1.9 | 1.4 | inactive
O=C1/C(=C/c2c[nH]cn2)CNC/C1=C\c1c[nH]cn1 | > 100 | inactive | > 100 | > 100 | > 100 | -0.552 |  | > 100 | > 100 | Non-toxic | > 100 | > 100 |  | > 100 | 11.5 |  |  |  | 36%
O=C1/C(=C/c2c[nH]c3ccccc23)CNC/C1=C\c1c[nH]c2ccccc12 | 8.2 | 27.8% | 3.7 | 6 | 8.2 | 0.597 | 280 | 3.3 | 5.7 | Non-toxic | 3.5 | 6.1 | 2.2 | 8.7 | 33 |  | 2.5 | 2.4 | 
COc1ccc2c(c1)c(CC(=O)O)c(C)n2C(=O)c1ccc(Cl)cc1 [INDOMETHACIN] |  |  |  |  |  |  |  |  |  |  |  |  |  |  | 47 |  |  |  | 
